Measurements published in ChEMBL document CHEMBL3232958, “Antiproliferative and uncoupling effects of delocalized, lipophilic, cationic gallic acid derivatives on cancer cell lines. Validation in vivo in singenic mice” (J Med Chem, 2014).
Calls of active or inactive are those of the source. The calls are words filed in the database; no cut-off is given here.

Tests used:
TA3/Ha [1] = test: Antitumor activity against mouse TA3/Ha cells allografted in CAF1-Jax mouse syngenic model assessed as increase of host survival at 10 mg/kg, ip administered every 48 hrs of 30 days; assay type: functional, organism-based; design: dose 10 mg/kg
[2] = Cytotoxicity against mouse multidrug-resistant TA3-MTX-R cells after 48 hrs by neutral red assay; assay type: functional, cell-based
How it was run: (§1)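 Neutral red uptake after 48 h exposure at 37 °C, 5% CO2. Seeding: 1 × 10^5 cells/mL for TA3, TA3-MTX-R and CCRF-CEM; 4 × 10^4 cells/mL for MM3MG. Dye at 100 μg/mL for 2 h, then ethanol/acetic acid extraction and absorbance at 540 nm. IC50 from variable-slope sigmoidal dose–response fit; at least three independent experiments in triplicate, mean ± SEM.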

TA3-MTX-R [3] = test: Induction of mitochondrial swelling in mouse TA3-MTX-R cell mitochondria at 0.05 to 0.20 mM by UV/vis spectrophotometer analysis; assay type: functional
[4] = Uncoupling respiration effect in mouse TA3-MTX-R cells after 2 mins by polarographic analysis in presence of FCCP; assay type: functional
How it was run: (§2)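 Polarographic respiration of digitonin-permeabilized cells (0.013 μg/mg protein; 2.5 mg protein/mL) in PBS pH 7.4 with 10 mM succinate and 1 μg/mL oligomycin. Cations added in 3 μL DMSO. Atractyloside 5 nmol/mg protein was added before succinate. FCCP added at the end: 0.15 μM for TA3, 0.25 μM for TA3-MTX-R. Slope and K0.5 taken from log–log linear regression; at least three experiments.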

TA3/Ha [5] = test: Decrease of mitochondrial transmembrane potential in mouse TA3/Ha cell mitochondria at 0.5 uM after 5 mins by JC-1 staining; assay type: functional
TA3/Ha [6] = test: Decrease of mitochondrial transmembrane potential in mouse TA3/Ha cell mitochondria at 0.5 uM after 5 mins by JC-1 staining in presence of ADP; assay type: functional
TA3/Ha [7] = test: Induction of NAD(P)H oxidation in mouse TA3/Ha cells assessed as reduction of NAD(P)H/NAD(P)+ ratio by spectrofluorometer analysis; assay type: functional, cell-based
How it was run: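 NAD(P)H autofluorescence (ex 340, em 420 nm) at 25 °C with stirring. Medium: PBS pH 7.4, 2.5 mM glutamine, TA3 cells at 2.5 mg protein/mL. Rotenone (12 μM), FCCP (6 μM) or test cation added during the time course.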

TA3/Ha (Mus musculus) [8] = test: Induction of mitochondrial swelling in mouse TA3/Ha cell mitochondria at 0.15 mM by UV/vis spectrophotometer analysis in presence of cyclosporine-A
[9] = Cytotoxicity against mouse TA3/Ha cells after 48 hrs by neutral red assay; assay type: functional, cell-based; how it was run: as §1
TA3/Ha [10] = test: Induction of mitochondrial swelling in mouse TA3/Ha cell mitochondria at 0.15 mM by UV/vis spectrophotometer analysis in presence of cyclosporine-A; assay type: functional
How it was run: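 Same swelling set-up with TA3/Ha mitochondria (0.5 mg/mL, KCl/Tris pH 7.4, glutamate/malate) at 0.15 mM cation, with increasing cyclosporine concentrations.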

TA3-MTX-R [11] = test: Induction of mitochondrial swelling in mouse TA3-MTX-R cell mitochondria at 0.15 mM by UV/vis spectrophotometer analysis in presence of N-acetylcysteine; assay type: functional
TA3/Ha [12] = test: Reduction of ATP level in mouse TA3/Ha cells at 1 to 20 uM after 2 hrs by CellTiter-Glo luminescent assay; assay type: functional, cell-based
How it was run: (§3)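 CellTiter-Glo luminescence on 2 × 10^5 cells/mL incubated with cation for 2 h. Aliquot held 10 min at room temperature in the dark before reading; at least three experiments.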

TA3/Ha [13] = test: Induction of apoptosis in mouse TA3/Ha cells assessed as caspase 3 activation at 0.5 uM after 24 hrs by Western blot analysis; assay type: functional, cell-based
How it was run: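 Caspase 3 measured by Western blot. RIPA lysates, 50 μg protein run on 12% SDS–PAGE. Anti-caspase 3 (1:1000) and tubulin loading control (1:10000) overnight at 4 °C; HRP secondary for 2 h. ECL detection and densitometry.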

TA3/Ha (Mus musculus) [14] = test: Induction of mitochondrial swelling in mouse TA3/Ha cell mitochondria at 0.15 mM by UV/vis spectrophotometer analysis in presence of N-ethylmaleimide
[15] = Uncoupling respiration effect in mouse TA3/Ha cells after 2 mins by polarographic analysis in presence of atractyloside; assay type: functional; how it was run: as §2
TA3/Ha [16] = test: Antitumor activity against mouse TA3/Ha cells allografted in CAF1-Jax mouse syngenic model assessed as inhibition of tumor growth at 10 mg/kg, ip administered every 48 hrs of 30 days; assay type: functional, organism-based; design: dose 10 mg/kg
How it was run: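 Adult male CAF1-Jax mice; 1.0 × 10^6 TA3/Ha cells in 0.1 mL 0.9% NaCl injected subcutaneously into the back. 10 mg/kg given ip every 48 h for 30 days to groups of six mice; controls received vehicle. Tumor diameters measured three times weekly; volume = (max diameter)(min diameter)²/2. Two independent experiments.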

[17] = Toxicity in mouse TA3/Ha cells assessed as cell membrane integrity after 24 hrs using propidium iodide by flow cytometry; assay type: cell-based; settings: 2 to 4 h, in the assay text read “after 2 to 4 hrs” for “after 24 hrs”
How it was run: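 Membrane integrity by PI uptake on flow cytometry. Cells were seeded, grown for 24 h at 37 °C, 5% CO2, then given fresh medium with cation for 2 and 4 h before PI was added. Mean ± SEM of at least three experiments.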

TA3/Ha [18] = test: Induction of mitochondrial swelling in mouse TA3/Ha cell mitochondria at 0.05 to 0.20 mM by UV/vis spectrophotometer analysis; assay type: functional
[19] = Cytotoxicity against mouse MM3MG cells after 48 hrs by neutral red assay; assay type: cell-based; how it was run: as §1
TA3/Ha [20] = test: Reduction of ATP level in mouse TA3/Ha cells after 2 hrs by CellTiter-Glo luminescent assay; assay type: functional, cell-based; how it was run: as §3
CCRF-CEM = test: Cytotoxicity against human CCRF-CEM cells after 48 hrs by neutral red assay; assay type: functional, cell-based; how it was run: as §1
[21] = Uncoupling respiration effect in mouse TA3-MTX-R cells after 2 mins by polarographic analysis in presence of atractyloside; assay type: functional; how it was run: as §2
TA3/Ha [22] = test: Cytotoxicity against mouse TA3/Ha cells up to 24 hrs by lactate dehydrogenase assay; assay type: functional, cell-based
How it was run: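 LDH release measured with a kit on 2 × 10^5 cells/mL incubated at 37 °C, 5% CO2, 90% humidity. Supernatant taken after centrifugation at 600g for 3 min, then 30 min with reaction mix at room temperature; absorbance read at 450 nm.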

TA3/Ha [23] = test: Induction of apoptosis in mouse TA3/Ha cells assessed as early stage apoptotic cells at 0.5 uM after 24 to 48 hrs using annexin V/propidium iodide staining by flow cytometry; assay type: functional, cell-based
How it was run: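 Annexin V-FITC/PI flow cytometry on 1 × 10^5 cells/mL treated for 24 and 48 h at 37 °C, 5% CO2. 5 min staining at room temperature; 5000 events recorded. Early apoptosis scored as annexin V+/PI−. Staurosporine 10 μM as positive control; at least three experiments, ANOVA with Bonferroni test.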

[24] = Cell cycle arrest in mouse TA3/Ha cells assessed as accumulation at G0/G1 phase at 0.1 to 5 uM after 24 hrs; assay type: functional, cell-based

O=C(OCCCCCCCCCC[P+](c1ccccc1)(c1ccccc1)c1ccccc1)c1cc(O)c(O)c(O)c1.[Br-]
Activity (TA3/Ha [1]): Active
IC50 [2]: 380 nM
Activity (TA3-MTX-R [3]): Active
K0.5 [4]: 1.8 ×10⁻⁵ M
Activity (TA3/Ha [5]): Active
Activity (TA3/Ha [6]): Active
Activity (TA3/Ha [7]): Dose-dependent effect
Activity (TA3/Ha (Mus musculus) [8]): Active
IC50 [9]: 400 nM
Activity (TA3/Ha [10]): Active
Activity (TA3-MTX-R [11]): Active
Activity (TA3/Ha [12]): Active
Activity (TA3/Ha [13]): Active
Activity (TA3/Ha (Mus musculus) [14]): inactive
K0.5 [15]: 4.29 ×10⁻⁵ M
TGI (TA3/Ha [16]): Active
Activity [17]: Non-toxic
Activity (TA3/Ha [18]): Active
IC50 [19]: 7.1 µM
Activity (TA3/Ha [20]): Dose-dependent effect
IC50 (CCRF-CEM): 1650 nM
K0.5 [21]: 5.24 ×10⁻⁵ M
Activity (TA3/Ha [22]): Active
Activity (TA3/Ha [23]): Active
Activity [24]: Active
